{"data": "Measured values collected from several papers", "target": "5-hydroxytryptamine receptor 1A (HTR1A, Homo sapiens, UniProt P08908)", "Residues used in one study (P08908 1-422)": "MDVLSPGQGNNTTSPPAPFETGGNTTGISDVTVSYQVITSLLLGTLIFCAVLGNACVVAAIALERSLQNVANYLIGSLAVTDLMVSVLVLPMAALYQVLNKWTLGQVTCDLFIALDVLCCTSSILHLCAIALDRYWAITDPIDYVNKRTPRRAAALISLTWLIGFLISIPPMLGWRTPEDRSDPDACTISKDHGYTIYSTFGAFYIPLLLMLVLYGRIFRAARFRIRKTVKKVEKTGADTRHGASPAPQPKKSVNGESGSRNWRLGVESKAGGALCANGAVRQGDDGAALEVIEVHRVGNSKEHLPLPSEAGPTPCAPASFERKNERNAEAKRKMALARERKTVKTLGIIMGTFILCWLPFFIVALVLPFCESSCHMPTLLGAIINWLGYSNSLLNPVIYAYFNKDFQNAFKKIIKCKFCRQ", "note": "Protocols differ between the studies behind these lines. pIC50, pKi: −log10 of the molar value."}
{"SMILES": "CC[C@@H](CO)NC(=O)[C@@H]1C=C2c3cccc4c3c(cn4C)C[C@H]2N(C)C1", "assay": "cell-free assay", "measurement": "pKi", "result": 7.15}
{"SMILES": "CN(C)CCc1c[nH]c2cccc(O)c12", "assay": "ligand displacement, radioligand", "measurement": "pKi", "result": 7.08}
{"SMILES": "CC(CCc1ccccc1)NC(C)C(O)c1ccc(O)cc1 (stereo not drawn)", "assay": "calcium signal, antagonist", "measurement": "pIC50", "result": 4.93}
{"SMILES": "C[C@H](N)Cn1ncc2ccc3c(c21)CCCO3", "assay": "cell-free assay, radioligand", "measurement": "pKi", "result": 6.53}
{"SMILES": "COCCCN1CCN(c2ccccc2OC)CC1", "assay": "cell-free assay", "measurement": "pKi", "result": 6.96}
{"SMILES": "NCCc1c[nH]c2cccc(O)c12", "assay": "ligand displacement, radioligand", "measurement": "pKi", "result": 7.36}
{"SMILES": "CN1C[C@@H](CO)C=C2c3cccc4[nH]cc(c34)C[C@H]21", "assay": "ligand displacement, radioligand", "measurement": "pIC50", "result": 8.64}
{"SMILES": "NCCc1c[nH]c2cc(F)ccc12", "assay": "ligand displacement, radioligand", "measurement": "pKi", "result": 6.57}
{"SMILES": "CCCCCNC(=N)N/N=C/c1c[nH]c2ccc(OC)cc12", "assay": "ligand displacement, radioligand", "measurement": "pIC50", "result": 6.84}
